According to ChEMBL document CHEMBL1148687, “Identification of a novel 4-aminomethylpiperidine class of M3 muscarinic receptor antagonists and structural insight into their M3 selectivity” (J Med Chem, 2006):

Key:
[1] = target: T1, Muscarinic acetylcholine receptor M1 (Homo sapiens, UniProt P11229); test: Inhibition of [3H]NMS binding to human cloned M1 receptor expressed in CHO cells; assay type: cell-based
T1 sequence (P11229 whole entry): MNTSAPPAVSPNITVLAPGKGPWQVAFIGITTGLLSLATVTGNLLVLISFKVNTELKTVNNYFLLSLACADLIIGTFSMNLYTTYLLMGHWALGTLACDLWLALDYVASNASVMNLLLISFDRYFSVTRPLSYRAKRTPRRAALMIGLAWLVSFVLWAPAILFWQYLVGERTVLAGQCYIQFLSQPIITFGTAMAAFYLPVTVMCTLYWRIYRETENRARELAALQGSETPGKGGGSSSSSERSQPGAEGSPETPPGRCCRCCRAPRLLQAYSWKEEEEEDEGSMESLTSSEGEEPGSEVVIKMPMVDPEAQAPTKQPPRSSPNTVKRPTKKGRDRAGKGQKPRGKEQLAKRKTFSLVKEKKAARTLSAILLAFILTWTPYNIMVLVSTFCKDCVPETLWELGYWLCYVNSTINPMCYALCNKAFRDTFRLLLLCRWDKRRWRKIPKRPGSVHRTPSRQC
Procedure, shortened: (§1)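 Competition against specific [3H]-NMS binding on membranes of CHO cells expressing cloned human receptor subtypes. Assay buffer 50 mM Tris-HCl, 10 mM MgCl2, 1 mM EDTA, pH 7.4, highest final concentration 10 µM.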

[2] = target: T2, Muscarinic acetylcholine receptor M3 (Homo sapiens, UniProt P20309); test: Inhibition of [3H]NMS binding to human cloned M3 receptor expressed in CHO cells at 1 uM; assay type: cell-based
Target sequence in this assay (P20309 whole entry, looked up): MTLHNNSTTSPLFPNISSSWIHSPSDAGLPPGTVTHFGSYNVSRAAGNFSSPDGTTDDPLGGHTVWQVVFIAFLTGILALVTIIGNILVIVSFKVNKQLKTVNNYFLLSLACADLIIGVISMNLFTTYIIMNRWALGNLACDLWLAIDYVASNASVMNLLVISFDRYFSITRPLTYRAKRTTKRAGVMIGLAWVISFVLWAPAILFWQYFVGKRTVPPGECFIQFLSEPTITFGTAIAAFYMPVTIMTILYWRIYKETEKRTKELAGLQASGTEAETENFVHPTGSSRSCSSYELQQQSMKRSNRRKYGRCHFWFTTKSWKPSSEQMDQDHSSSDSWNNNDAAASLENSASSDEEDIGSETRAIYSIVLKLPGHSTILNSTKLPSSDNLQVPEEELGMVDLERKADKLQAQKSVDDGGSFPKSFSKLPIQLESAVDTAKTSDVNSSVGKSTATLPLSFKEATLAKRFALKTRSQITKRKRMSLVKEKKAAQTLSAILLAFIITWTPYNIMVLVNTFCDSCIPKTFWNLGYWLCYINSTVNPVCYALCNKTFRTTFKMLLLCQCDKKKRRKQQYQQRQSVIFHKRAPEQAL

[3] = target: T3, Muscarinic acetylcholine receptor M4 (Homo sapiens, UniProt P08173); test: Inhibition of [3H]NMS binding to human cloned M4 receptor expressed in CHO cells; assay type: cell-based; procedure, shortened: as §1
T3 sequence (P08173 whole entry): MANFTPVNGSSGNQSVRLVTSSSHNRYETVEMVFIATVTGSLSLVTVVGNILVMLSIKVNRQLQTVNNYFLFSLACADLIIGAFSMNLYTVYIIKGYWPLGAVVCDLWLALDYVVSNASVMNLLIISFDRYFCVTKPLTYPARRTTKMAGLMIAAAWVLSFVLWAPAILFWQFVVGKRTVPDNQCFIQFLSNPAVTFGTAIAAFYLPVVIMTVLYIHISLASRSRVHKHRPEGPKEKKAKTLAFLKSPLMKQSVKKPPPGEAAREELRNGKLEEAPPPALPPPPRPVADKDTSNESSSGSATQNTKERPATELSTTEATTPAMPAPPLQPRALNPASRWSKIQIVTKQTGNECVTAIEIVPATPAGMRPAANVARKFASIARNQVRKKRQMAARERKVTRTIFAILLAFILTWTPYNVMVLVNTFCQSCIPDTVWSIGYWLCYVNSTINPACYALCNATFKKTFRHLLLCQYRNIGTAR

[4] = target: T4, Muscarinic acetylcholine receptor M5 (Homo sapiens, UniProt P08912); test: Inhibition of [3H]NMS binding to human cloned M5 receptor expressed in CHO cells; assay type: cell-based; procedure, shortened: as §1
T4 sequence (P08912 whole entry): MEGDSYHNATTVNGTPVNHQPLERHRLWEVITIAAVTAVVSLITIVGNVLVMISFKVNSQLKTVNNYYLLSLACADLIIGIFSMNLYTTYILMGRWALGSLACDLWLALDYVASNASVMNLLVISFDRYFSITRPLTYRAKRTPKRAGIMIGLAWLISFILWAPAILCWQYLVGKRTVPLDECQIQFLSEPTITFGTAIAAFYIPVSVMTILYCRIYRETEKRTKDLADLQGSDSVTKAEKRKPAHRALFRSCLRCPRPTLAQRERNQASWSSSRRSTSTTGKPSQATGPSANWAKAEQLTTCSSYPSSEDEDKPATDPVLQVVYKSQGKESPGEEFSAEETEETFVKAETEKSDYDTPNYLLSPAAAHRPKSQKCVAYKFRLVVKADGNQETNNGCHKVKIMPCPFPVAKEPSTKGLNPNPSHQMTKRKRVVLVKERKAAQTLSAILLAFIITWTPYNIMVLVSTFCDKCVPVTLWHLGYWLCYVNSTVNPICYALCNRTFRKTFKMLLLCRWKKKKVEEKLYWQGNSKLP

[5] = target: T2, Muscarinic acetylcholine receptor M3; test: Inhibition of [3H]NMS binding to human cloned M3 receptor expressed in CHO cells; assay type: cell-based; procedure, shortened: as §1
Target sequence in this assay (P20309 whole entry): as the sequence (P20309 whole entry, looked up) above

[6] = target: Muscarinic acetylcholine receptor M3 (Rattus norvegicus, UniProt P08483); test: (§2) Antagonist activity at M3 receptor assessed as inhibition of carbachol-induced contraction of rat trachea; assay type: functional; details: read-out: pA2 (converted)
Chain of Muscarinic acetylcholine receptor M3 (Rattus norvegicus, UniProt P08483) (P08483 whole entry): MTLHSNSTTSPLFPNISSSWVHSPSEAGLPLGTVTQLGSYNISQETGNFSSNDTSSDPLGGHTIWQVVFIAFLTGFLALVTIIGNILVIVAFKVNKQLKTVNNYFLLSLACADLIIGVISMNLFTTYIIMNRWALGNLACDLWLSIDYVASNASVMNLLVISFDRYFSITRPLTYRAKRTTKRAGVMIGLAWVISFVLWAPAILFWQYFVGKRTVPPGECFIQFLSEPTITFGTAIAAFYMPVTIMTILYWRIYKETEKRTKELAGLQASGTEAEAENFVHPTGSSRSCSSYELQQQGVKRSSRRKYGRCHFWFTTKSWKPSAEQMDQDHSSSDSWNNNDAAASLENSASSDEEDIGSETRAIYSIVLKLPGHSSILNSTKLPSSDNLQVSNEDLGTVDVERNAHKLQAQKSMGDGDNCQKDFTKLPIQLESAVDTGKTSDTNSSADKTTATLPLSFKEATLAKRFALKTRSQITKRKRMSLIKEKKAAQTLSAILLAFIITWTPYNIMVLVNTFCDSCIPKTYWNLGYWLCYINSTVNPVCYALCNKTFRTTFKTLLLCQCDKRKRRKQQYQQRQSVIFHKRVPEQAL
Procedure, shortened: (§3)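 Contraction of isolated rat trachea evoked by carbachol, antagonist given at several doses. Four experiments per dose, reported as mean ± SEM. Schild regression analysis applied to the data.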

[7] = target: Muscarinic acetylcholine receptor M3 (Rattus norvegicus) (UniProt P08483); test: as §2; assay type: functional; procedure, shortened: as §3
Chain of Muscarinic acetylcholine receptor M3 (Rattus norvegicus) (P08483 whole entry, looked up): as the sequence (P08483 whole entry) above

[8] = target: T5, Muscarinic acetylcholine receptor M2 (Rattus norvegicus, UniProt P10980); test: Antagonist activity at M2 receptor assessed as inhibition of carbachol-induced bradycardia in rat atria; assay type: functional; details: read-out: pA2 (converted)
T5 sequence (P10980 whole entry): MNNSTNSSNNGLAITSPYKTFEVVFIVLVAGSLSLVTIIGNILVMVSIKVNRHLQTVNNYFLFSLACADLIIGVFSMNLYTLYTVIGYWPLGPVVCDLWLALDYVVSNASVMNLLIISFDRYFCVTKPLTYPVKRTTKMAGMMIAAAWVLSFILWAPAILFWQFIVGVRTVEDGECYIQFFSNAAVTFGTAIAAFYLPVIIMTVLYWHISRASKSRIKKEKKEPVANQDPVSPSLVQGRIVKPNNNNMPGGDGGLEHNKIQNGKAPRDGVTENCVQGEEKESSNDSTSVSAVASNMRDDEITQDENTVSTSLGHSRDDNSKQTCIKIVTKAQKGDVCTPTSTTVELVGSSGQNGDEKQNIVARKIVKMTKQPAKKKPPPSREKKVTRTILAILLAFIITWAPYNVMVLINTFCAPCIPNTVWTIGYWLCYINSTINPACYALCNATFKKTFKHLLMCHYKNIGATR
Procedure, shortened: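 Isolated rat right atria, bradycardia evoked by carbachol, antagonist given at several doses. Four experiments per dose, reported as mean ± SEM. Potency obtained by Schild regression analysis.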

Ki [1] [nM]	inhibition [2] [%]	Ki [3] [nM]	Ki [4] [nM]	Ki [5] [nM]	Kb [6] [nM]	Activity [7]	Kb [8] [nM]	Structure (SMILES)
> 2500	74	> 1700	> 5000	99	–	–	–	O=C(NC[C@H]1CCCNC1)[C@H]1CCCN1C(=O)[C@@H]1CCCN1C(=O)CC(c1ccccc1)(c1ccccc1)c1ccccc1
170	–	42	3500	0.3	0.224	Dose-dependent effect	204	O=C(NCC1CCNCC1)[C@H]1CCCN1C(=O)[C@@H]1C[C@@H](O)CN1C(=O)CC(c1ccc(F)cc1)(c1ccc(F)cc1)c1ccc(F)cc1
> 2600	–	290	> 5100	3.7	–	–	–	O=C(NC[C@@H]1CCCNC1)[C@H]1CCCN1C(=O)[C@@H]1C[C@@H](O)CN1C(=O)CC(c1ccccc1)(c1ccccc1)c1ccccc1
93	–	53	2500	0.39	–	–	–	O=C(NCC1CCNCC1)[C@H]1CCCN1C(=O)[C@@H]1C[C@@H](O)CN1C(=O)CC(c1ccc(Cl)cc1)(c1ccc(Cl)cc1)c1ccc(Cl)cc1
300	–	29	1700	0.48	–	–	–	O=C(NCCC1CCNCC1)[C@H]1CCCN1C(=O)[C@@H]1C[C@@H](O)CN1C(=O)CC(c1ccc(F)cc1)(c1ccc(F)cc1)c1ccc(F)cc1
71	–	11	940	0.19	–	–	–	O=C(NCC1CCN(CC2CCCC2)CC1)[C@H]1CCCN1C(=O)[C@@H]1C[C@@H](O)CN1C(=O)CC(c1ccc(F)cc1)(c1ccc(F)cc1)c1ccc(F)cc1
580	–	92	2800	0.92	–	–	–	CCN1CCC(CNC(=O)[C@H]2CCCN2C(=O)[C@@H]2C[C@@H](O)CN2C(=O)CC(c2ccc(F)cc2)(c2ccc(F)cc2)c2ccc(F)cc2)CC1
